According to paper PMC8332596 (Clinical Pharmacokinetics, 2021):
Where two headings read alike, the source gives them in different places.

Assays:
[1] = once-weekly dulaglutide 1.5 mg; patients with T2D; cited from earlier work
[2] = cited from earlier work
[3] = type: in vivo, human; conditions: single 5 mg SC; for tmax median of differences (90% CI): Hodges–Lehmann; for tmax: median (range)
Summary of the method: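 Single SC 5 mg dose given on day 1. Plasma was drawn predose and at 8, 12, 24, 48, 72, 96, 168, 336 and 648 h, then stored at about −70 °C. Drug was immunoprecipitated and quantified by LC–high-resolution MS (HESI, positive ion) over 2.00–500.00 ng/mL. Noncompartmental analysis used actual times, trapezoidal AUClast and log-linear λz. Log AUC/Cmax ratios versus control came from ANOVA with 90% CI; tmax by Hodges–Lehmann.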

[4] = Safety and tolerability after a single subcutaneous dose of tirzepatide 5 mg; type: in vivo, human; conditions: single 5 mg SC
Summary of the method: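 Open-label phase I single-dose study in adults aged 18–85 y with BMI 19.0–40.0 kg/m2, grouped by MDRD eGFR. ESRD subjects were dialysed on high-flux polysulfone membranes. AEs were recorded at screening and on days 1, 2, 3, 4, 5, 8, 15 and ≥28. Glucose was checked predose, at 12–336 h and on day ≥28, with hypoglycaemia defined per ADA guidance. ISRs were assessed to 48 h. Labs (incl. amylase/lipase), vitals and ECGs were taken at set visits.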

[5] = Immunogenicity: antidrug antibodies in serum; type: in vivo, human; conditions: single 5 mg SC, maximum of 30 days of ADA monitoring postdose
[6] = dose range 0.5 to 15 mg, single-dose levels and steady state; cited from earlier work
[7] = mild-to-moderate renal impairment
[8] = moderate renal impairment, N = 8

For dulaglutide, the HbA1c reduction [1] is listed as at most 1.1%, the body weight reduction [1] is listed as at most 2.7 kg and the “influence of the extent of renal impairment on PK” value [2] is listed as “not influenced”.
In the case of albiglutide, the “PK versus subjects with normal renal function” value [2, 7] is given as “not significantly altered”.
For semaglutide, the “impact of renal impairment on plasma PK” value ([2]; oral) is listed as “lack of impact”.
For liraglutide, the “PK versus subjects with normal renal function” value [2, 7] is listed as “not significantly altered”.
In the case of exenatide, the “PK changes versus subjects with normal renal function” value ([2]; subcutaneous, mild-to-moderate renal impairment) is given as “clinically acceptable”.
In the case of `CC[C@H](C)[C@H](NC(=O)[C@H](CC(C)C)NC(=O)[C@H](Cc1c[nH]c2ccccc12)NC(=O)[C@H](CCC(N)=O)NC(=O)[C@@H](NC(=O)[C@H](Cc1ccccc1)NC(=O)[C@H](C)NC(=O)[C@H](CCCCNC(=O)COCCOCCNC(=O)COCCOCCNC(=O)CC[C@H](NC(=O)CCCCCCCCCCCCCCCCCCC(=O)O)C(=O)O)NC(=O)[C@H](CCC(N)=O)NC(=O)[C@H](C)NC(=O)[C@@H](NC(=O)[C@H](CCCCN)NC(=O)[C@H](CC(=O)O)NC(=O)[C@H](CC(C)C)NC(=O)C(C)(C)NC(=O)[C@@H](NC(=O)[C@H](CO)NC(=O)[C@H](Cc1ccc(O)cc1)NC(=O)[C@H](CC(=O)O)NC(=O)[C@H](CO)NC(=O)[C@@H](NC(=O)[C@H](Cc1ccccc1)NC(=O)[C@@H](NC(=O)CNC(=O)[C@H](CCC(=O)O)NC(=O)C(C)(C)NC(=O)[C@@H](N)Cc1ccc(O)cc1)[C@@H](C)O)[C@@H](C)O)[C@@H](C)CC)[C@@H](C)CC)C(C)C)C(=O)N[C@@H](C)C(=O)NCC(=O)NCC(=O)N1CCC[C@H]1C(=O)N[C@@H](CO)C(=O)N[C@@H](CO)C(=O)NCC(=O)N[C@@H](C)C(=O)N1CCC[C@H]1C(=O)N1CCC[C@H]1C(=O)N1CCC[C@H]1C(=O)N[C@@H](CO)C(N)=O` [tirzepatide], the half-life ([3]; human, plasma, sc, 5 mg, t½, ESRD, n = 8, geometric mean (range)) is reported as 151 h, the “tmax median of differences (90% CI)” value ([3]; ESRD vs normal renal function) is reported as 0.00 h and the tmax ([3]; ESRD, n = 8) is reported as 48.00 (24.00–96.00) h. The “relationship between exposure (Cmax, AUClast, AUC∞) and MDRD eGFR” value ([3]; linear regression, eGFR as continuous variable) was “did not show a relationship”, the “higher AUClast versus control” value ([3]; mild renal impairment group classified by CLCR (Cockcroft–Gault)) was 23% and the “tmax median of differences (90% CI)” value ([3]; mild renal impairment vs normal renal function) was 0.00 h. For the same compound, the t½ ([3]; mild renal impairment, n = 8, geometric mean (range)) was 121 (94.6–138) h, the tmax ([3]; mild renal impairment, n = 8) was 48.00 (12.00–96.00) h and the “increase in AUCs versus normal renal function” value ([3]; moderate renal impairment group) was 25–29%. For the same compound, the “geometric mean AUClast higher than control group” value ([3]; moderate renal impairment vs control, 90% CI 1.04–1.52) was 25%, the “geometric mean AUC∞ higher than control group” value ([3]; moderate renal impairment vs control, 90% CI 1.07–1.56) was 29% and the “number of subjects with AEs related to tirzepatide” value (“number of subjects with AEs related” for short) ([4]; ESRD group (37.5%)) was 3. For the same compound, the Abdominal distention ([4]; ESRD, N = 8) was 0 (0.0) n (%), the Back pain ([4]; ESRD, N = 8) was 0 (0.0) n (%) and the Deaths ([4]; ESRD, N = 8) was 0 (0.0) n (%). For the same compound, the Diarrhea ([4]; ESRD, N = 8) was 0 (0.0) n (%), the Headache ([4]; ESRD, N = 8) was 0 (0.0) n (%) and the Nausea ([4]; ESRD, N = 8) was 1 (12.5) n (%). The “Serious AEs” value ([4]; ESRD, N = 8) was 0 (0.0) n (%), the “Treatment-emergent AEs” value ([4]; ESRD, N = 8) was 3 (37.5) n (%) and the Vomiting ([4]; ESRD, N = 8) was 2 (25.0) n (%). The “alterations in laboratory, vital signs values, ECGs, or blood glucose monitoring” value ([4]; all groups) was “no clinically significant alterations”, the severe hypoglycemic events ([4]; all groups) was “no severe hypoglycemic events” and the “discontinuations due to AEs, serious AEs, deaths” value ([4]; all groups, 45 subjects) was “No discontinuations due to AEs, serious AEs, or deaths”. For the same compound, the tolerability ([4]; all treatment groups) was “well-tolerated”, the “injection-site reactions (ISRs)” value ([4]; assessed predose and 0, 6, 12, 24, 48 h postdose) was “No ISRs were reported” and the “number of subjects with AEs related” value ([4]; control group (7.1%)) was 1. For the same compound, the “number of subjects with AEs related” value ([4]; mild renal impairment group (37.5%)) was 3, the Abdominal distention ([4]; mild renal impairment, N = 8) was 0 (0.0) n (%) and the Back pain ([4]; mild renal impairment, N = 8) was 1 (12.5) n (%). For the same compound, the Deaths ([4]; mild renal impairment, N = 8) was 0 (0.0) n (%), the Diarrhea ([4]; mild renal impairment, N = 8) was 1 (12.5) n (%) and the Headache ([4]; mild renal impairment, N = 8) was 0 (0.0) n (%). The Nausea ([4]; mild renal impairment, N = 8) was 1 (12.5) n (%), the “Serious AEs” value ([4]; mild renal impairment, N = 8) was 0 (0.0) n (%) and the “Treatment-emergent AEs” value ([4]; mild renal impairment, N = 8) was 3 (37.5) n (%). For the same compound, the Vomiting ([4]; mild renal impairment, N = 8) was 0 (0.0) n (%), the “number of subjects with AEs related” value ([4]; moderate renal impairment group (37.5%)) was 3 and the Abdominal distention [4, 8] was 1 (12.5) n (%). For the same compound, the Back pain [4, 8] was 1 (12.5) n (%), the Deaths [4, 8] was 0 (0.0) n (%) and the Diarrhea [4, 8] was 1 (12.5) n (%). For the same compound, the Headache [4, 8] was 0 (0.0) n (%), the Nausea [4, 8] was 0 (0.0) n (%) and the “Serious AEs” value [4, 8] was 0 (0.0) n (%). The “Treatment-emergent AEs” value [4, 8] was 3 (37.5) n (%), the Vomiting [4, 8] was 0 (0.0) n (%) and the Abdominal distention ([4]; normal renal function, N = 14) was 0 (0.0) n (%). For the same compound, the Back pain ([4]; normal renal function, N = 14) was 0 (0.0) n (%), the Deaths ([4]; normal renal function, N = 14) was 0 (0.0) n (%) and the Diarrhea ([4]; normal renal function, N = 14) was 0 (0.0) n (%). The Headache ([4]; normal renal function, N = 14) was 1 (7.1) n (%), the Nausea ([4]; normal renal function, N = 14) was 0 (0.0) n (%) and the “Serious AEs” value ([4]; normal renal function, N = 14) was 0 (0.0) n (%). For the same compound, the “Treatment-emergent AEs” value ([4]; normal renal function, N = 14) was 1 (7.1) n (%), the Vomiting ([4]; normal renal function, N = 14) was 0 (0.0) n (%) and the “treatment-related AEs” value ([4]; severe renal impairment group) was “No treatment-related AEs were reported”. For the same compound, the Abdominal distention ([4]; severe renal impairment, N = 7) was 0 (0.0) n (%), the Back pain ([4]; severe renal impairment, N = 7) was 0 (0.0) n (%) and the Deaths ([4]; severe renal impairment, N = 7) was 0 (0.0) n (%). The Diarrhea ([4]; severe renal impairment, N = 7) was 0 (0.0) n (%), the Headache ([4]; severe renal impairment, N = 7) was 0 (0.0) n (%) and the Nausea ([4]; severe renal impairment, N = 7) was 0 (0.0) n (%). The “Serious AEs” value ([4]; severe renal impairment, N = 7) was 0 (0.0) n (%), the “Treatment-emergent AEs” value ([4]; severe renal impairment, N = 7) was 0 (0.0) n (%) and the Vomiting ([4]; severe renal impairment, N = 7) was 0 (0.0) n (%). For the same compound, the “treatment-emergent antidrug antibodies (ADAs)” value [5] was “No treatment-emergent ADAs were detected” and the “dose dependence of PK” value [6] was “linear and dose-proportional”.
For lixisenatide, the “differences in PK versus subjects with normal renal function” value [2, 7] is listed as “no significant differences” and the drug exposure ([2]; severe renal impairment) is listed as “may be increased”.
